A short description of data set [1]: Partition coefficient (logP). In kind it is physicochemical. The note with it: octanol/water. The procedure, abridged: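 Partition coefficient calculated as P = C(octanol)/C(H2O), using the method of Fujita et al.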
Data set [2] deals with Rattus norvegicus. As to the kind of experiment: Hyperglycemic activity and change in blood glucose concentration was reported 2 hours after administration of 100 mg/Kg perorally. In kind it is functional. The procedure, abridged: (§1)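 Overnight-fasted rats dosed orally at 100 mg/kg as a suspension in 1% tragacanth in distilled water. Tail capillary blood sampled at 0, 2 and 4 h after dosing. Serum glucose measured by spectrophotometry of enzymatically produced NADH2. Change is expressed relative to time zero as mean ± SEM of four animals; plus means a rise, minus a fall; p<0.05 marks significance.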

Data set [3] deals with Rattus norvegicus. The experiment in a line: Hyperglycemic activity and change in blood glucose concentration was reported 4 hours after administration (100 mg/Kg perorally). In kind it is functional. In outline: as §1
In data set [4] the test system is Rattus norvegicus. The experiment in a line: Hyperglycemic activity and change in blood glucose concentration was reported 4 hours after administration of 100 mg/Kg perorally. The format is functional. In outline:
as §1

The subject of data set [5] is Rattus norvegicus. As to the kind of experiment: Hyperglycemic activity and change in blood glucose concentration was reported 2 hours after administration of 100 mg/Kg perorally. The format is functional. In outline:
as §1

The values that follow come from ChEMBL document CHEMBL1123654, “Synthesis of N-(3,6-dihydro-1(2H)-pyridinyl)benzamides with hyperglycemic-hypoglycemic activity” (J Med Chem, 1987).

Structures are written as SMILES.

In the case of `O=C(NN1CCC=C(F)C1)c1ccccc1`, the logP in data set [1] is 1.27. The Change is 64% with Rattus norvegicus [2] and 42% in the data set on Rattus norvegicus [3].
The corresponding values for `COC(=O)CCC1=CCN(NC(=O)c2ccccc2)CC1` are 0.949, -9% and -9%.
In data set [1], `COC(=O)CCC1=CCCN(NC(=O)c2ccccc2)C1` showed a logP of 0.74. The results for the Change with Rattus norvegicus [2] and with Rattus norvegicus [3] were -2% and 6%, respectively.
In turn, `CC1=CCN(NC(=O)c2ccccc2)CC1` gave a logP in data set [1] of 1.2. Moreover, the Change in the data set on Rattus norvegicus [2] was 48%; in the data set with Rattus norvegicus [3], 43%.
As to `CC(=O)OCCCC1=CCN(NC(=O)c2ccccc2)CC1`, the logP in data set [1] was 1.52. For the same molecule, the Change with Rattus norvegicus [2] was 2%; in the data set with Rattus norvegicus [3], 3%.
The matching figures for `O=C(NN1CCC=CC1=O)c1ccccc1`: 1.17, 1% and 4%.
The corresponding values for `CC(O)C1=CCN(NC(=O)c2ccccc2)CC1` (stereo unspecified) are 0.0414, -10% and -5%.
With `O=C(NN1CC=CCC1)c1ccccc1`, the results for the Change in the data set with Rattus norvegicus [2] and with Rattus norvegicus [3] were 78% and 50%, respectively.
`O=C(NN1CC=C(CCCO)CC1)c1ccccc1`: the logP in data set [1] is 1.22. In addition, the Change in the data set on Rattus norvegicus [2] is 4%; in the data set on Rattus norvegicus [3] it was -6%.
The corresponding values for `O=C(O)CCC1=CCN(NC(=O)c2ccccc2)CC1` are 1, -4% and 7%.
`CC(O)C1=CCCN(NC(=O)c2ccccc2)C1` (stereo unspecified): the logP in data set [1] was 0.447. Also, the Change in the data set on Rattus norvegicus [2] is on record as -8%; with Rattus norvegicus [3] it was -16%.
In data set [1], `CC1CC=CCN1NC(=O)c1ccccc1` (stereo unspecified) had a logP of 0.699. In addition, the Change in the data set on Rattus norvegicus [2] is recorded as 12%; with Rattus norvegicus [3], 16%.
In the case of `CC1=C(C)CN(NC(=O)c2ccccc2)CC1`, in data set [1], the logP was 1.35. The figures for the Change in the data set with Rattus norvegicus [2] and with Rattus norvegicus [3] were 27% and 20%, respectively.
The matching figures for `COCCCC1=CCCN(NC(=O)c2ccccc2)C1`: 0.908, -10% and -11%.
Regarding `CC(=O)C1=CCCN(NC(=O)c2ccccc2)C1`, in data set [1], the logP was -0.0969. The Change in the data set on Rattus norvegicus [2] is recorded as -5%; with Rattus norvegicus [3], -17%.
The molecule `COC1=CCN(NC(=O)c2ccccc2)CC1` showed a logP in data set [1] of 1.16. Moreover, the Change in the data set with Rattus norvegicus [4] stood at 7%; in the data set on Rattus norvegicus [5], 5%.
On to `O=C(NN1CCC=C(CCCO)C1)c1ccccc1`, for which, in data set [1], the logP was 1.12. Besides, the Change is given as -2% in the data set on Rattus norvegicus [2] and -6% in the data set on Rattus norvegicus [3].
In the case of `O=C(NN1CC=C(CO)CC1)c1ccccc1`, the logP in data set [1] is 0.643. In addition, the Change in the data set with Rattus norvegicus [2] is -10%; in the data set on Rattus norvegicus [3], -14%.
The corresponding values for `CC1=CCCN(NC(=O)c2ccccc2)C1` are 1.37, 124% and 116%.
In turn, `COC1=CCCN(NC(=O)c2ccccc2)C1` gave a logP in data set [1] of 1.62. Besides, the results for the Change in the data set on Rattus norvegicus [3] and with Rattus norvegicus [5] were -9% and -7%, respectively.
With `CC(=O)OCCCC1=CCCN(NC(=O)c2ccccc2)C1`, the logP in data set [1] was 1.49. Further, the figures for the Change with Rattus norvegicus [2] and with Rattus norvegicus [3] were -8% and 7%, respectively.
The corresponding values for `CC(=O)C1=CCN(NC(=O)c2ccccc2)CC1` are 0.38, -12% and -19%.
As to `O=C(O)CCC1=CCCN(NC(=O)c2ccccc2)C1`, the logP in data set [1] was 1.18. The Change in the data set on Rattus norvegicus [2] is listed as -14%; in the data set with Rattus norvegicus [3], -4%.
The matching figures for `COCCCC1=CCN(NC(=O)c2ccccc2)CC1`: 1.49, 1% and -9%.
As for `C=C1C=CCN(NC(=O)c2ccccc2)C1`, in data set [1], the logP is 1.37. Moreover, the Change with Rattus norvegicus [3] worked out at 4%; in the data set with Rattus norvegicus [5], 5%.
With `CCCNC(=O)NS(=O)(=O)c1ccc(Cl)cc1` [CHLORPROPAMIDE], the Change was -38% in the data set with Rattus norvegicus [3] and -42% in the data set with Rattus norvegicus [5].

Usually logP stands for the decadic logarithm of the partition coefficient of the neutral form, usually between octanol and water. A high value points to a more lipophilic compound.
